# Activity calls are given as the source filed them. The calls are words filed in the database; no cut-off is given here.
# Columns and labels:
# HT-29 = assay: Cytotoxicity against human HT-29 cells assessed as reduction in cell viability after 48 hrs by MTT assay; assay type: functional, cell-based; conditions: HT-29, 48 h
# Outline: (§1)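 Cell lines from NCCS were grown in DMEM with 10% FBS, penicillin and streptomycin at 37 °C, 5% CO2. Cells were seeded, left 24 h, then exposed to compound for 48 h. MTT (5 mg/ml stock) was added for 4 h. Formazan was dissolved in DMSO and absorbance read at 570 nm.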
# MCF7 = assay: Cytotoxicity against human MCF7 cells assessed as reduction in cell viability after 48 hrs by MTT assay; assay type: functional, cell-based; conditions: MCF7, 48 h; outline: as §1
# A549 = assay: Cytotoxicity against human A549 cells assessed as reduction in cell viability after 48 hrs by MTT assay; assay type: functional, cell-based; conditions: A549, 48 h; outline: as §1
# Calf thymus DNA [1] = assay: Binding affinity to calf thymus DNA assessed as hyperchromicity at 15 to 30 uM by CD spectroscopic method; assay type: nucleic-acid assay; conditions: Bos taurus
# Outline: (§2)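 CD spectra recorded from 225 to 325 nm with about 15 × 10^-6 M CT DNA. Compound:DNA molar ratios were 1:0 and 1:1, in 100 mM TE (pH 7.0) at 25 °C. Each spectrum is the average of three scans.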
# Calf thymus DNA [2] = assay: Binding affinity to calf thymus DNA assessed as change in viscosity at 15 uM by ethidium bromide staining-based method; assay type: nucleic-acid assay; conditions: Bos taurus
# Calf thymus DNA [3] = assay: Binding affinity to calf thymus DNA assessed as hypochromic shift formation at 25 uM by UV-vis spectra method; assay type: nucleic-acid assay; conditions: Bos taurus
# Outline: (§3)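 CT DNA titrated into a cuvette holding about 25 µM hybrid in 100 mM TE (pH 7.0), at 25 °C with a 1 cm quartz cell. The compound stock was in DMSO, diluted into buffer. DNA was added stepwise until the hybrid absorption band stayed at a fixed wavelength. Solutions were prepared fresh the same day.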
# Calf thymus DNA [4] = assay: Binding affinity to calf thymus DNA assessed as positive band formation at 15 to 30 uM by CD spectroscopic method; assay type: nucleic-acid assay; conditions: Bos taurus; outline: as §2
# [5] = biological target: DNA topoisomerase 2-alpha (Homo sapiens) (UniProt P11388); assay: Inhibition of topoisomerase 2 (unknown origin) assessed as reduction in decatenation of kinetoplast DNA at 100 uM incubated for 30 mins by ethidium bromide staining based gel electrophoresis method
# Chain of DNA topoisomerase 2-alpha (Homo sapiens) (P11388 whole entry): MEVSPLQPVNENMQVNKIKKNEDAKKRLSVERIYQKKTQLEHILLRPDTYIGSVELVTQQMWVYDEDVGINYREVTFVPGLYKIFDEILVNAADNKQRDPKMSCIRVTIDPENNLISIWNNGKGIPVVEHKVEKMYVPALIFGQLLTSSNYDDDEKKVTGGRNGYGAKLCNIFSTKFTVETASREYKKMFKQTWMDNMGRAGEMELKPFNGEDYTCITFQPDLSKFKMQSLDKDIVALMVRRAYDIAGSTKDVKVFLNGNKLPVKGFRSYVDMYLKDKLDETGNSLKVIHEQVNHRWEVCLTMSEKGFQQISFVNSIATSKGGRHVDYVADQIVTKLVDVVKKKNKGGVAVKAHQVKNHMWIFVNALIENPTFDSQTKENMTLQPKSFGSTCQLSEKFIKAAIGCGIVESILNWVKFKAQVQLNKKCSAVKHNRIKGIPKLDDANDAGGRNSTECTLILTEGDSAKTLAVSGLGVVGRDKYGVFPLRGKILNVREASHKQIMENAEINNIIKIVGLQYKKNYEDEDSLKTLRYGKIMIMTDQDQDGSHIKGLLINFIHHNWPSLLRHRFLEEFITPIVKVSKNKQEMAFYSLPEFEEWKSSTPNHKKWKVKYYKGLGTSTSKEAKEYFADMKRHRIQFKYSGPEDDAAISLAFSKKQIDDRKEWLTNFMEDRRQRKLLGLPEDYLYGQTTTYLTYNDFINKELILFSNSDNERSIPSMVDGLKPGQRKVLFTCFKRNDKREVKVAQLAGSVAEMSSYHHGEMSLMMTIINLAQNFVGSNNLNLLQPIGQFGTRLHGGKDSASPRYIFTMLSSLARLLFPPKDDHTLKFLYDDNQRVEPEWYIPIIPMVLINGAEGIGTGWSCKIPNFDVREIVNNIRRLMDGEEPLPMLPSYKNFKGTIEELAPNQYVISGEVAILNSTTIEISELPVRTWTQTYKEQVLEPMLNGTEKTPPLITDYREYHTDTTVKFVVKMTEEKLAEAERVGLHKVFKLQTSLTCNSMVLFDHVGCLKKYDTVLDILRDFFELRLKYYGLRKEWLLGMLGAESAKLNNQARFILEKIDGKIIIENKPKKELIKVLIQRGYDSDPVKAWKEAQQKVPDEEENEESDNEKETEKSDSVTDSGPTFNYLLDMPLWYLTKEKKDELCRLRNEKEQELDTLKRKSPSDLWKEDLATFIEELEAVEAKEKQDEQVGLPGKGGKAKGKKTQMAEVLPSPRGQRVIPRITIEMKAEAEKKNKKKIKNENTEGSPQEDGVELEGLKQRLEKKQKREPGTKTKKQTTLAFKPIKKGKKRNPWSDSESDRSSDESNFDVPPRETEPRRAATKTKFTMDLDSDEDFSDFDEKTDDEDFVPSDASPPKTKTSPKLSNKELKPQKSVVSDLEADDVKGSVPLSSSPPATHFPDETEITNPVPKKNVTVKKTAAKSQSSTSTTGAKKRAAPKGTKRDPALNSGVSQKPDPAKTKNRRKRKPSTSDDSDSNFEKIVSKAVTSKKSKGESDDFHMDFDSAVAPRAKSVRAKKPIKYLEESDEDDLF
# [6] = test system: Panel NCI-60 (60 carcinoma cell lines); assay: Growth inhibition of human NCI60 cells after 72 hrs by SRB assay; assay type: functional
# Calf thymus DNA [7] = assay: Binding affinity to calf thymus DNA assessed as increase in emission peak intensity at 10 uM by fluorescence spectroscopic method; assay type: nucleic-acid assay; conditions: Bos taurus
# Outline: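 Compound held constant at 10 µM and titrated with CT DNA added in multiples of 0.5 µM, at 25 °C in a 1 cm quartz cuvette. Excitation at 350 nm; emission recorded from 355 to 500 nm after each addition. Spectra are averages of three scans.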
# Calf thymus DNA [8] = assay: Binding affinity to calf thymus DNA assessed as bathochromic shift at 25 uM by UV-vis spectra method; assay type: nucleic-acid assay; conditions: Bos taurus; outline: as §3
# Calf thymus DNA [9] = assay: Binding affinity to calf thymus DNA assessed as absorption band formation at 25 uM by UV-vis spectra method; assay type: nucleic-acid assay; conditions: Bos taurus; outline: as §3
Activity (Calf thymus DNA [1]),Activity (Calf thymus DNA [2]),Activity (Calf thymus DNA [3]),Activity (Calf thymus DNA [4]),inhibition [5],Activity (Calf thymus DNA [7]),Activity (Calf thymus DNA [8]) [nm],Activity (Calf thymus DNA [9]),SMILES,IC50 (HT-29) [µM],IC50 (MCF7) [µM],IC50 (A549) [µM],GI50 [6] [µM]
,,,,,,,,O=C(/C=C/c1ccc(F)c(F)c1)N1CCN(CCN2C(=O)c3cccc4cccc(c34)C2=O)CC1,13.4,28.3,18.4,
Active,Active,Active,Active,Active,Active,,,Cc1nc2ccc(NC(=O)CN3CCN(CCN4C(=O)c5cccc6cccc(c56)C4=O)CC3)cc2s1,3.47,5.08,3.89,1.19 to 14.1
,,,,,,,,COc1ccc2nc(NC(=O)CN3CCN(CCN4C(=O)c5cccc6cccc(c56)C4=O)CC3)sc2c1,4.22,7.94,4.76,
,,,,,,,,COc1ccc(/C=C/C(=O)N2CCN(CCN3C(=O)c4cccc5cccc(c45)C3=O)CC2)cc1O,10.3,13.7,14.2,
,,,,,,,,O=C(/C=C/c1cc(F)c(F)c(F)c1)N1CCN(CCN2C(=O)c3cccc4cccc(c34)C2=O)CC1,13.8,19.5,14.8,
Active,,,,,,,,COc1cccc(/C=C/C(=O)N2CCN(CCN3C(=O)c4cccc5cccc(c45)C3=O)CC2)c1,15.6,34.1,21.7,
,,,,,,,,CCOc1ccc2nc(NC(=O)CN3CCN(CCN4C(=O)c5cccc6cccc(c56)C4=O)CC3)sc2c1,11.1,17.4,16.6,
,,,,,,,,COc1ccc(/C=C/C(=O)N2CCN(CCN3C(=O)c4cccc5cccc(c45)C3=O)CC2)c(OC)c1,23.9,28.7,27.2,
Active,Active,,Active,Active,Active,2,Active,O=C(CN1CCN(CCN2C(=O)c3cccc4cccc(c34)C2=O)CC1)Nc1ccc2ncsc2c1,3.72,7.91,4.07,1.38 to 43.3
,,,,,,,,O=C(/C=C/c1cccc(C(F)(F)F)c1)N1CCN(CCN2C(=O)c3cccc4cccc(c34)C2=O)CC1,17,26.4,19.7,
,,,,,,,,O=C(/C=C/c1cc(F)cc(F)c1)N1CCN(CCN2C(=O)c3cccc4cccc(c34)C2=O)CC1,8.39,13.7,6.41,
Active,inactive,,,inactive,Active,,,O=C(/C=C/c1ccccc1)N1CCN(CCN2C(=O)c3cccc4cccc(c34)C2=O)CC1,16,22.9,21.9,
,,,,,,,,O=C(CN1CCN(CCN2C(=O)c3cccc4cccc(c34)C2=O)CC1)Nc1nc2ccccc2s1,10.8,26.5,14.8,
,,,,,,,,Cc1ccc2nc(NC(=O)CN3CCN(CCN4C(=O)c5cccc6cccc(c56)C4=O)CC3)sc2c1,4.07,15,8.07,
,Active,Active,Active,Active,Active,,Active,O=C(/C=C/c1ccc2c(c1)OCO2)N1CCN(CCN2C(=O)c3cccc4cccc(c34)C2=O)CC1,3.8,18,4.79,
,,,,,,,,O=C(/C=C/c1cc(F)ccc1F)N1CCN(CCN2C(=O)c3cccc4cccc(c34)C2=O)CC1,4.18,11.2,6.39,
,,,,,,,,Cc1cc2nc(NC(=O)CN3CCN(CCN4C(=O)c5cccc6cccc(c56)C4=O)CC3)sc2cc1C,4.98,12.6,6.2,
,,,,,,,,O=C(/C=C/c1ccc(F)cc1F)N1CCN(CCN2C(=O)c3cccc4cccc(c34)C2=O)CC1,17.4,23.5,16.2,
,,,,,,,,CN(C)c1ccc(/C=C/C(=O)N2CCN(CCN3C(=O)c4cccc5cccc(c45)C3=O)CC2)cc1,4.01,13.1,8.26,
,,,,,,,,CCOc1ccc(/C=C/C(=O)N2CCN(CCN3C(=O)c4cccc5cccc(c45)C3=O)CC2)cc1,12,28.9,19.4,

SMILES,Activity (Calf thymus DNA [1]),Activity (Calf thymus DNA [2]),Activity (Calf thymus DNA [3]),Activity (Calf thymus DNA [4]),inhibition [5],Activity (Calf thymus DNA [7]),Activity (Calf thymus DNA [8]) [nm],Activity (Calf thymus DNA [9]),IC50 (HT-29) [µM],IC50 (MCF7) [µM],IC50 (A549) [µM],GI50 [6] [µM]
CN(C)CCN1C(=O)c2cccc3cc(N)cc(c23)C1=O [AMONAFIDE],,,,,inactive,,,,5.46,4.05,7.76,
